Source: ChEMBL document CHEMBL4257586, “Polyheteroaryl Oxazole/Pyridine-Based Compounds Selected in Vitro as G-Quadruplex Ligands Inhibit Rock Kinase and Exhibit Antiproliferative Activity” (J Med Chem, 2018)
Activity calls are given as the source filed them. The rule behind the calls is not given here.

Assays:
[1] = target: T1, Rho-associated protein kinase 2 (Homo sapiens, UniProt O75116); assay: Inhibition of ROCK2 in human HeLa cells assessed as reduction in MYPT1 phosphorylation at Thr853 at 5 uM after 3 hrs by immunofluorescence assay; type: cell-based
Outline: (§1)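 HeLa cells treated 3 h at 2 or 5 μM, with Y-27632 and untreated controls, then formaldehyde-fixed. Phospho-MYPT1 Thr853 or phospho-cofilin Ser3 immunostained with DNA. Confocal 0.5 μm slices plus z-projection, with acquisition settings fixed from the control.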

A-375 [2] = assay: Induction of double stranded DNA breaks in human A375 cells assessed as gamma-H2Ax phosphorylation at 2 uM after 24 to 48 hrs by Hoechst 33342 staining-based laser confocal microscopy; type: functional, cell-based
Quadruplex DNA = assay: Binding affinity to 6-FAM labeled human proto-oncogene sequence FMycT G-quadruplex DNA assessed as change in melting temperature at 1 uM in presence of K+ buffer (1 mM KCl, 99 mM LiCl, 10 mM Li cacodylate) by FRET assay; type: nucleic-acid assay
Outline: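 FRET melting in duplicate. Dual-labelled oligo (6-FAM/TAMRA) at 0.2 μM with ligand at 1 μM, in 10 mM Li cacodylate pH 7.2. Buffer was 10 mM KCl + 90 mM LiCl for F21T and 1 mM KCl + 99 mM LiCl for FMycT. Sample annealed 90 °C 5 min, cooled to 4 °C overnight. Equilibrated 5 min at 25 °C, then ramped 0.5 °C/min to 95 °C. FAM read 492/516 nm, normalized; Tm taken at the fitted inflection point.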

HeLa [3] = assay: Cytotoxicity against human HeLa cell spheroids assessed as spheroid growth inhibition at 4 uM administered at day 3 post expansion and measured after […] by 3D-celltiter Glo assay relative to control; type: functional
Outline: (§2)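 HeLa cells plated at 800/well in ultralow-adherence plates; one spheroid formed within 24 h at 37 °C, 5% CO2, grown in complete medium. Drug added at day 3, at four concentrations per compound. Largest section area measured daily by confocal imaging, five spheroids per condition. ATP-based CellTiter-Glo 3D luminescence read at day 6 after dosing.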

[4] = target: T1, Rho-associated protein kinase 2; assay: Inhibition of ROCK2 in human HeLa cells assessed as reduction in cofilin phosphorylation at Ser3 at 5 uM after 3 hrs by Western blot analysis; type: cell-based
Outline: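 HeLa cells treated 3 h at 2 or 5 μM, then lysed in RIPA buffer with protease and phosphatase inhibitors. Western blot probed with anti-phospho-cofilin Ser3 and anti-actin (1/1000) on the same split membrane; luminescence detection.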

[5] = Drug uptake in human HeLa cell cytoplasm at 3.3 uM after 17 hrs imaged with 488 nm excitation by intrinsic fluorescence based assay; type: ADME, subcellular
Outline: (§3)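 HeLa cells treated 17 h at 2 μM, or 3.3 μM for one analogue. Imaged by confocal microscopy with no added fluorophore, using 488 nm excitation, plus 405 nm excitation for the 3.3 μM treatment. Intrinsic compound fluorescence was compared with cell background near 510 nm.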

[6] = target: T1, Rho-associated protein kinase 2; assay: Inhibition of ROCK2 in human HeLa cells assessed as reduction in cofilin phosphorylation at Ser3 at 5 uM after 3 hrs by immunofluorescence assay; type: cell-based; outline: as §1
[7] = Drug uptake in human HeLa cell cytoplasm at 3.3 uM after 17 hrs imaged with 405 nm excitation by intrinsic fluorescence based assay; type: ADME, subcellular; outline: as §3
HeLa [8] = assay: Cytotoxicity against human HeLa cell spheroids assessed as effect on ATP content at 1 to 4 uM administered at day 3 post expansion and measured on day 6 by bioluminescence based assay; type: functional; outline: as §2
[9] = Drug uptake in human HeLa cell nucleus at 3.3 uM after 17 hrs imaged with 405 nm excitation by intrinsic fluorescence based assay; type: ADME, subcellular; outline: as §3
HeLa [10] = assay: Induction of cell cycle arrest in human HeLa cells at 2 uM after 48 hrs by propidium iodide-staining based flow cytometry; type: functional
Outline: (§4)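 HeLa cells serum-starved 96 h for synchronization, then released and treated 48 h. Fixed in ice-cold 70% ethanol 1 h, stained with propidium iodide 50 μg/mL plus RNase A 0.2 mg/mL for 15 min at 37 °C, and analyzed by FACS.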

A549 = assay: Cytotoxicity against human A549 cells assessed as presence of large vesicles at 2 uM after 24 to 48 hrs by Hoechst 33342 staining-based laser confocal microscopy; type: functional, cell-based
[11] = Drug uptake in human HeLa cell nucleus at 3.3 uM after 17 hrs imaged with 488 nm excitation by intrinsic fluorescence based assay; type: ADME, subcellular; outline: as §3
[12] = Drug uptake in human HeLa cell nucleus at 2 uM after 17 hrs imaged with 488 nm excitation by intrinsic fluorescence based assay; type: ADME, subcellular; outline: as §3
HEK293 = assay: Antiproliferative activity against HEK293 cells after 72 hrs by MTS assay; type: cell-based; conditions: Homo sapiens, HEK293, 72 h
Outline: (§5)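 Cells seeded at day 0 in 96-well plates, serial compound dilutions added at day 1; viable cells read 72 h after drug addition by MTS tetrazolium assay, in triplicate. IC50 taken as concentration halving cell growth. One first trial, then two additional experiments on selected compounds.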

A-375 [13] = assay: Antiproliferative activity against human A375 cells after 72 hrs by MTS assay; type: functional, cell-based; conditions: A-375, 72 h; outline: as §5
[14] = Drug uptake in human HeLa cell cytoplasm at 2 uM after 17 hrs imaged with 488 nm excitation by intrinsic fluorescence based assay; type: ADME, subcellular; outline: as §3
U-87 MG = assay: Antiproliferative activity against human U87 cells after 72 hrs by MTS assay; type: functional, cell-based, U-87MG ATCC; outline: as §5
HeLa [15] = assay: Antiproliferative activity against human HeLa cells after 72 hrs by MTS assay; type: functional, cell-based; outline: as §5
[16] = target: T1, Rho-associated protein kinase 2; assay: Inhibition of ROCK2 in human HeLa cells assessed as reduction in cofilin phosphorylation at Ser3 at 2 uM after 3 hrs by immunofluorescence assay; type: cell-based; outline: as §1
HeLa [17] = assay: Cytotoxicity against human HeLa cell spheroids assessed as cell growth inhibition at 570 nM administered at day 3 post expansion and […] by 3D-celltiter Glo assay; type: functional, cell-based; outline: as §2
HeLa [18] = assay: Cytotoxicity against human HeLa cell spheroids assessed as effect on ATP content at 0.57 to 2 uM administered at day 3 post expansion and measured on day 6 by bioluminescence based assay; type: functional; outline: as §2
A-431 = assay: Antiproliferative activity against human A431 cells after 72 hrs by MTS assay; type: functional, cell-based; conditions: A-431, 72 h; outline: as §5
[19] = target: T1, Rho-associated protein kinase 2; assay: Inhibition of ROCK2 in human HeLa cells assessed as reduction in MYPT1 phosphorylation at Thr853 at 2 uM after 3 hrs by immunofluorescence assay; type: cell-based; outline: as §1
HeLa [20] = assay: Induction of cell cycle arrest in human HeLa cells at 1 uM after 48 hrs by propidium iodide-staining based flow cytometry; type: functional; outline: as §4
[21] = target: T1, Rho-associated protein kinase 2; assay: Inhibition of ROCK2 (unknown origin) at 1 uM by ATP competition assay relative to control
Outline: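 Single-point screen at 1 μM across a 50-kinase panel: recombinant enzymes, 33P-ATP radioactive filter-binding assay, duplicates, activity expressed relative to no-compound control.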

HeLa [22] = assay: Cytotoxicity against human HeLa cell spheroids assessed as effect on ATP content at 0.3 to 2 uM […] by bioluminescence based assay; type: functional
HeLa [23] = assay: Cytotoxicity against human HeLa cell spheroids assessed as cell growth inhibition at 300 nM administered at day 3 post expansion and measured […] by 3D-celltiter Glo assay; type: functional, cell-based; outline: as §2

T1 sequence (O75116 whole entry, looked up): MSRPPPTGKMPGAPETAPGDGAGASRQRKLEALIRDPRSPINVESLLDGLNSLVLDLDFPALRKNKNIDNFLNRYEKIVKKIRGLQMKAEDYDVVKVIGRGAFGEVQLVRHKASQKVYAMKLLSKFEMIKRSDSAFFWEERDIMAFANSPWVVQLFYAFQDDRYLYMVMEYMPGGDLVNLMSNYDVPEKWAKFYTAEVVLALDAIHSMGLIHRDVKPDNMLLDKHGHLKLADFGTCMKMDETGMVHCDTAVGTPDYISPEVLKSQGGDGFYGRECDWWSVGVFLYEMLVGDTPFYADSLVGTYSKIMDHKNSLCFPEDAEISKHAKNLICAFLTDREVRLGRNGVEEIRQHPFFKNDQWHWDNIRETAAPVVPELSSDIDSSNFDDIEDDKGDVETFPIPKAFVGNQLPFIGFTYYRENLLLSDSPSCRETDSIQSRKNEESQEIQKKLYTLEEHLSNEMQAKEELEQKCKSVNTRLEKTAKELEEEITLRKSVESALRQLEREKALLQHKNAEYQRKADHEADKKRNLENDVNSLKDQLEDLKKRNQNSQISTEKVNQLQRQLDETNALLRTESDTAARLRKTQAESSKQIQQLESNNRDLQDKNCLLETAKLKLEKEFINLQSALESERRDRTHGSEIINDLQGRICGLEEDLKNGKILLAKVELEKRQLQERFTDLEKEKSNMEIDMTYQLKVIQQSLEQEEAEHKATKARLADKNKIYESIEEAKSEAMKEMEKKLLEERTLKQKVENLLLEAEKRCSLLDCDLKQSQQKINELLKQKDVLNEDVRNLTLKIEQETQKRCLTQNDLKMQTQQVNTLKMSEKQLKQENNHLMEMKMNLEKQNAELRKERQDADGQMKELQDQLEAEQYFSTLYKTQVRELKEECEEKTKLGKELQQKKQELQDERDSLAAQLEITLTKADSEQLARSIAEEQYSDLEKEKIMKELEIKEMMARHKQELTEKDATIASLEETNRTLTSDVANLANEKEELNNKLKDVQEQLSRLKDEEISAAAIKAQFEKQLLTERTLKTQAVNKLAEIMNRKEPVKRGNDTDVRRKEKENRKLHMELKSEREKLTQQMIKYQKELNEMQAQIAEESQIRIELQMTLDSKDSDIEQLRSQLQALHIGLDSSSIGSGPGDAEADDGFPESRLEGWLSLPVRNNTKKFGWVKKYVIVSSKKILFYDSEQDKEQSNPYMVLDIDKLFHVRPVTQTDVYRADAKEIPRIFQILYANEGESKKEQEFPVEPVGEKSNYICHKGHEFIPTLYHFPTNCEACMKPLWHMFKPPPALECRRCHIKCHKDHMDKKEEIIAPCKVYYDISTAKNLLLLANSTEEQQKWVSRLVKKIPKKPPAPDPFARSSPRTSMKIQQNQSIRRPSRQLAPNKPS

Row | ΔTm (Quadruplex DNA) [°C] | Drug uptake [12] | IC50 (A-375 [13]) [nM] | Drug uptake [14] | IC50 (U-87 MG) [nM] | IC50 (HeLa [15]) [nM] | inhibition [16] | IC50 (A-431) [nM] | inhibition [19] | Compound | Activity (HeLa [20]) | further results
1 | 3.4 to 6.4 |  |  |  |  |  |  |  |  | CN(C)CCOc1cc(-c2ncc(-c3cccc(-c4cnco4)n3)o2)nc(-c2ncc(-c3cccc(-c4cnco4)n3)o2)c1 |  | inhibition [1]: Active; Activity (A-375 [2]): inactive; growth inhibition (GI) (HeLa [3]): 25%; inhibition [4]: Active; Drug uptake [5]: Active; inhibition [6]: Active; Drug uptake [7]: Active; Activity (HeLa [8]): Active; Drug uptake [9]: Active; Activity (HeLa [10]): inactive; Activity (A549): Active; Drug uptake [11]: Active
2 | 3.4 to 6.4 | Active | 440 | Active | 440 | 257 | Active | 645 | Active | c1cc(-c2cnco2)nc(-c2cnc(-c3cccc(-c4ncc(-c5cccc(-c6cnco6)n5)o4)n3)o2)c1 | inactive | IC50 (HEK293): 457 nM; growth inhibition (GI) (HeLa [17]): Active; Activity (HeLa [18]): Active
3 |  | Active | 592 | Active | 246 | 134 | Active | 541 | Active | c1cc(-c2cnco2)nc(-c2cnc(-c3cccc(-c4cccc(-c5ncc(-c6cccc(-c7cnco7)n6)o5)n4)n3)o2)c1 | inactive | inhibition [21]: 70%; Activity (HeLa [22]): Active; growth inhibition (GI) (HeLa [23]): Active
